Our source for the IC50 values is ChEMBL document CHEMBL1146358, “ANN-QSAR model for selection of anticancer leads from structurally heterogeneous series of compounds” (Eur J Med Chem, 2007).

Holding throughout (format): functional, cell-based
A short description of test [1]: Growth inhibition of human CEM/0 cells. To be noted: CCRF-CEM. Summed up:
(§1)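 Cells grown with test compound for 72 h at 37 C in humidified CO2-controlled atmosphere; cells counted by Coulter counter at end of incubation; IC50 = concentration reducing number of living cells by 50%.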

Test [2] is described as follows: Growth inhibition of mouse L1210/0 cells. Summed up: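 Cells grown with test compound for 48 h at 37 C in humidified CO2-controlled atmosphere; cells counted by Coulter counter at end of incubation; IC50 = concentration reducing number of living cells by 50%.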
Test [3] can be described thus: Growth inhibition of human Molt4/C8 cells. The settings on record: MOLT-4. In short, it runs like this:
as §1

≈ marks a conversion by molar mass, not a printed value.

Take `O=c1[nH]c(=O)n(C2CCCC2)cc1I`: the IC50 was determined as 60.9 mg/L (≈ 199 µM) in test [1], 98.8 mg/L (≈ 323 µM) in test [2] and 53.2 mg/L (≈ 174 µM) in test [3].

Consider `O=c1[nH]c(=O)n(C2CCCC2)cc1Br`, for which the results for the IC50 in test [1], in test [2] and in test [3] were 37.1 mg/L (≈ 143 µM), 50.3 mg/L (≈ 194 µM) and 97.2 mg/L (≈ 375 µM), respectively.

Take `O=c1[nH]c(=O)n(C2CCCC2)cc1F`: the values for the IC50 in test [1], in test [2] and in test [3] were 66 mg/L (≈ 333 µM), 35.1 mg/L (≈ 177 µM) and 78.1 mg/L (≈ 394 µM), respectively.

Consider `O=c1ccn(C2CCCC2)c(=O)[nH]1`, for which the values for the IC50 in test [1], in test [2] and in test [3] were 80 mg/L (≈ 444 µM), 66.3 mg/L (≈ 368 µM) and 108 mg/L (≈ 599 µM), respectively.

Turning to `Cc1cn(C2CCCC2)c(=O)[nH]c1=O`, the concentration for half-maximal inhibition (IC50) in test [1] was found to be 138 mg/L (≈ 710 µM); in test [2] it was 85.2 mg/L (≈ 439 µM); in test [3], 98.8 mg/L (≈ 509 µM).

As for `O=c1[nH]c(=O)n(C2CCCC2)cc1Cl`, the IC50 in test [1] was determined as 82 mg/L (≈ 382 µM); in test [2], 103 mg/L (≈ 480 µM); in test [3], 81.3 mg/L (≈ 379 µM).

One may read the IC50 as the point on the concentration scale where inhibition reaches its midpoint. Low values mean greater potency in that assay, high ones weaker potency in that assay.
